Measured values reported in ChEMBL document CHEMBL1770086, “Design and synthesis of benzoxazole containing indole analogs as peroxisome proliferator-activated receptor-γ/δ dual agonists” (Bioorg Med Chem Lett, 2011).
Activity calls are given as the source filed them.

Assays:
Assay type in all cases: functional, cell-based
Details in all cases: CV-1
[1] = target: T1, Peroxisome proliferator-activated receptor alpha (Mus musculus) (UniProt P23204); test: Agonist activity at mouse PPARalpha expressed in CV1 cells co-expressing tk-PPRE-luciferase vector assessed as transient transactivation at 20 uM after 24 hrs by luciferase reporter gene assay relative to GW0746
T1 sequence (whole entry): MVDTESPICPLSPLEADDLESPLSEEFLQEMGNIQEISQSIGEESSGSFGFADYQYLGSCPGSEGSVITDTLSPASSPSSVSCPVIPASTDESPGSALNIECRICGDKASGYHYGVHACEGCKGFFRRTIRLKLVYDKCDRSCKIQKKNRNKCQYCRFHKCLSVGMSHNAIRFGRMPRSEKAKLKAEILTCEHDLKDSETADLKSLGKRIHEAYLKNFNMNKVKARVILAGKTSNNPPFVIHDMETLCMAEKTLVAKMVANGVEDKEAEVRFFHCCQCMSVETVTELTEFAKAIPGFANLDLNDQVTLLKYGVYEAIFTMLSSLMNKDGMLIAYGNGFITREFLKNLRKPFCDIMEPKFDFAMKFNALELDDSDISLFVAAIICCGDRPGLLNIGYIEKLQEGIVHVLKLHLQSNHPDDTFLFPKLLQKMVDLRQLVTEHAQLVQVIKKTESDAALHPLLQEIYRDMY
How it was run: (§1)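 CV-1 cells seeded at 1.5 × 10⁵ cells/well in DMEM with 10% FBS. Transient transfection for 6 h with PPAR expression vector, tk-PPRE-luciferase reporter and β-galactosidase plasmid, then 24 h of compound exposure. Luciferase read in cell lysates. β-gal read as absorbance at 410 nm. Activity expressed as luciferase/β-gal. Not active means below 10% transactivation at 20 µM. At least three separate experiments.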

[2] = target: T2, Peroxisome proliferator-activated receptor gamma (Mus musculus) (UniProt P37238); test: Agonist activity at mouse PPARgamma expressed in CV1 cells co-expressing tk-PPRE-luciferase vector assessed as transient transactivation at 20 uM after 24 hrs by luciferase reporter gene transactivation assay relative to rosiglitazone; how it was run: as §1
T2 sequence (whole entry): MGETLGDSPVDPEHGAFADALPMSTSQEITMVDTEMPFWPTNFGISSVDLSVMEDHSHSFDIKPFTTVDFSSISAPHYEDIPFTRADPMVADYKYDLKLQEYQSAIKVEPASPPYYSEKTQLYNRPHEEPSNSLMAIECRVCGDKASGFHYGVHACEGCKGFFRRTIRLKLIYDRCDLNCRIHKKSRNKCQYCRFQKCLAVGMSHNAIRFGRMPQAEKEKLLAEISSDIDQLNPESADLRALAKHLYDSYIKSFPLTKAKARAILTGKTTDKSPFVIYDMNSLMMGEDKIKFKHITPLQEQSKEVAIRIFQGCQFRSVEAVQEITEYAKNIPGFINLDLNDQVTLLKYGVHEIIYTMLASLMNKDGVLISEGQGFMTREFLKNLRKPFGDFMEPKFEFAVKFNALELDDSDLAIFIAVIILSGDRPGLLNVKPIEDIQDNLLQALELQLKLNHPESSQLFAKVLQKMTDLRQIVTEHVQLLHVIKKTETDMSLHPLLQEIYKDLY

[3] = target: T3, Peroxisome proliferator-activated receptor delta (Mus musculus) (UniProt P35396); test: Agonist activity at mouse PPARdelta expressed in CV1 cells co-expressing tk-PPRE-luciferase vector assessed as transient transactivation at 20 uM after 24 hrs by luciferase reporter gene transactivation assay relative to GW0742; how it was run: as §1
T3 sequence (whole entry): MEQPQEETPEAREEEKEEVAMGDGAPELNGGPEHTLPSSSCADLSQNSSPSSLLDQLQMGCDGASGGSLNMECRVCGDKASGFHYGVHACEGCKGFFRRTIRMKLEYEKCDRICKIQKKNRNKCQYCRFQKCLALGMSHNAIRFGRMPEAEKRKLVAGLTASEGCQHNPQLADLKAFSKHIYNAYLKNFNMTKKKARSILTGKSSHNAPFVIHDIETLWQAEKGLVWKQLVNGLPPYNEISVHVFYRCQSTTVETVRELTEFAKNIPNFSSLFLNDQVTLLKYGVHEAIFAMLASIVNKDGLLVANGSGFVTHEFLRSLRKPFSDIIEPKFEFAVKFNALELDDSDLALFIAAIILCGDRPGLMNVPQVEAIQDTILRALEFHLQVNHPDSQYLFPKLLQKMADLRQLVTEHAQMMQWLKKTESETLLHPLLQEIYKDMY

Activity [1]	Activity [2]	Activity [3]	Compound
inactive	inactive	inactive	CN(CCOc1ccc2cc(C(=O)O)[nH]c2c1)c1nc2ccccc2o1
inactive	inactive	inactive	CN(CCCOc1ccc2c(c1)c(CC(=O)O)cn2CC(=O)O)c1nc2ccccc2o1
13.3%	15.8%	inactive	CN(CCCOc1ccc2c(c1)c(CC(=O)O)cn2Cc1ccc(F)cc1)c1nc2ccccc2o1
inactive	inactive	14.6%	CN(CCOc1ccc2cc(C(=O)O)[nH]c2c1)c1nc2ccccc2s1
inactive	66.7%	32.9%	CCn1cc(CC(=O)O)c2cc(OCCN(C)c3nc4ccccc4o3)ccc21
inactive	inactive	inactive	COC(=O)Cc1cn(Cc2ccc(F)cc2)c2ccc(OCCCN(C)c3nc4ccccc4o3)cc12
16.7%	66.4%	68.8%	CCn1c(C(=O)O)cc2ccc(OCCN(C)c3nc4ccccc4s3)cc21
inactive	28.1%	inactive	CN(CCOc1ccc2[nH]cc(CC(=O)O)c2c1)c1nc2ccccc2o1
inactive	37.1%	inactive	COC(=O)Cc1cn(CC(=O)OC)c2ccc(OCCCN(C)c3nc4ccccc4o3)cc12
28%	58.6%	inactive	CN(CCOc1ccc2c(c1)c(CC(=O)O)cn2C)c1nc2ccccc2o1
inactive	inactive	inactive	CN(CCOc1ccc2cc(C(=O)O)n(C)c2c1)c1nc2ccccc2o1
10%	43.9%	33.4%	CN(CCOc1ccc2cc(C(=O)O)n(Cc3ccccc3)c2c1)c1nc2ccccc2o1
13.6%	29.6%	27.9%	CN(CCOc1ccc2cc(C(=O)O)n(C)c2c1)c1nc2ccccc2s1
inactive	42.1%	inactive	COC(=O)Cc1c[nH]c2ccc(OCCCN(C)c3nc4ccccc4o3)cc12
inactive	28.9%	18.3%	COC(=O)Cc1cn(C(=O)c2ccc(Cl)cc2)c2ccc(OCCCN(C)c3nc4ccccc4o3)cc12
inactive	18.3%	inactive	CN(CCCOc1ccc2[nH]cc(CC(=O)O)c2c1)c1nc2ccccc2o1
inactive	23.3%	inactive	CCn1c(C(=O)O)cc2ccc(OCCN(C)c3nc4ccccc4o3)cc21
